{"source": "paper PMC3401037", "about": "(ACS Chemical Biology, 2012)", "key": {"Luciferase expression": {"tested_on": "Luciferase expression", "test": "Whole mount immunohistochemistry with anti-luciferase antibody in GRE:Luc larvae", "type": "in vivo, zebrafish", "settings": "5 dpf larvae, 40 μM, 8 h"}, "GC signaling [1]": {"tested_on": "GC signaling", "test": "Pilot chemical screen of FDA approved drug library, GRE:Luc larvae", "type": "in vivo, zebrafish", "settings": "48 h; for primary screen hit (activation of GC signaling): larvae, 4 μg/mL in 0.3% DMSO, robust z-score cutoff 1.49; for retest for activation of GC signaling: GRE:Luc larvae, at least 2 concentrations", "in_short": "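Single 5 dpf GRE:Luc larvae in luciferin-E3 were exposed to library compounds at a final 4 μg/mL in 0.3% DMSO (prediluted to 40 μg/mL in 3% DMSO), with 5–11 replicates per compound. Each plate held 8 DEX (10 μM) and 8 DMSO controls; reading lasted 48 h. Hits were called from log-transformed AUCs, robust z-scored, above a cutoff of 1.49 chosen by ROC/Youden index. Retests used a second supplier and ≥2 concentrations.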"}, "GC signaling [2]": {"tested_on": "GC signaling", "test": "GRIZLY assay: bioluminescence of single GRE:Luc transgenic zebrafish larvae", "type": "in vivo", "settings": "for relative reporter (luciferase) activity in response to treatment: 5 dpf, compound added to the water; for inhibition of dexamethasone-induced relative reporter activity: in presence of 5 μM dexamethasone", "in_short": "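Single 4 dpf transgenic larvae were placed one per well in E3 medium with 0.5 mM luciferin and dosed via the water at 5 dpf. The antagonist was given with 5 μM DEX; organotins with 5 μM DEX for 24 h; salt stress was 250 mM NaCl. Plates were sealed and read at 28 °C. Larval n was 48 for dose–response and 22 for salt. Tests were non-parametric, with EC50/IC50 from non-linear regression.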"}, "GC signaling [3]": {"tested_on": "GC signaling", "test": "AB.9 GRE:Luc cell reporter bioluminescence assay", "type": "cell-based, zebrafish", "settings": "AB.9 GRE:Luc cells; for inhibition of dexamethasone-induced relative reporter activity: co-treated with 10 nM DEX (Figure 2 legend: 5 nM)", "in_short": "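AB.9 GRE:Luc cells were seeded at 35,000 cells/well one day ahead and held at 28 °C. Medium was then swapped for phenol-red-free L-15 with 0.5 mM luciferin before compound addition. Organotin runs used DEX in 17% (v/v) charcoal-treated FCS with TBT or DBT at 30–500 nM. Plates were sealed and read for 24 h at 28 °C. Analysis used one-way ANOVA with Dunnett's posttest; IC50 came from non-linear regression.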"}, "GC signaling [4]": {"tested_on": "GC signaling", "test": "Pilot chemical screen of FDA approved drug library, AB.9 GRE:Luc cells", "type": "cell-based, zebrafish", "settings": "48 h; for primary screen hit (activation of GC signaling): 4 μg/mL in 0.3% DMSO, robust z-score cutoff 12.3; for retest for activation of GC signaling: at least 2 concentrations", "in_short": "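GRE:Luc AB.9 cells in luciferin-L-15 received library compounds prediluted to 40 μg/mL in 3% DMSO, giving a final 4 μg/mL in 0.3% DMSO. There were 3 replica plates, each with 8 DEX (10 μM) and 8 DMSO controls, read for 48 h. Log-transformed trapezoidal AUCs were robust z-scored, with a cutoff of 12.3 set by ROC/Youden index. Retests used a second supplier, the same setup and ≥2 concentrations.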"}, "[5]": {"tested_on": "endogenous cortisol levels", "test": "Cortisol-ELISA of larval extracts", "type": "in vivo, zebrafish", "settings": "after 20 min", "in_short": "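Osmotic stress was induced in 5 dpf larvae with 250 mM NaCl, and endogenous cortisol was followed over time after exposure (n = 5).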"}}, "note": "“Also recorded” adds a separate entry of the source.", "data": [{"smiles": "C[C@H]1C[C@H]2[C@@H]3CCC4=CC(=O)C=C[C@]4(C)[C@@]3(F)[C@@H](O)C[C@]2(C)[C@@]1(O)C(=O)CO", "note": "[betamethasone]", "values": [{"measurement": "fluorescence intensity of luciferase immunohistochemistry", "setting": "Luciferase expression", "value": "significant (p = 0.0115, n = 10) increase"}]}, {"smiles": "CC(=O)S[C@@H]1CC2=CC(=O)CC[C@]2(C)[C@H]2CC[C@@]3(C)[C@@H](CC[C@@]34CCC(=O)O4)[C@H]12", "note": "[spironolactone]", "values": [{"measurement": "primary screen hit (activation of GC signaling)", "setting": "GC signaling [1]", "value": "scored as primary screen hits"}]}, {"smiles": "C[C@]12CCC(=O)C=C1CC[C@@H]1[C@@H]2[C@@H](O)C[C@]2(C=O)[C@@H](C(=O)CO)CC[C@@H]12", "note": "[aldosterone]", "values": [{"measurement": "relative reporter (luciferase) activity in response to treatment", "setting": "GC signaling [2]; GRE:Luc larvae", "value": "did not respond"}, {"measurement": "relative reporter activity in response to treatment", "setting": "GC signaling [3]", "value": "did not respond"}]}, {"smiles": "C[C@]12C=CC(=O)C=C1CC[C@@H]1[C@@H]2C(=O)C[C@@]2(C)[C@H]1CC[C@]2(O)C(=O)CO", "note": "[prednisone]", "values": [{"measurement": "retest for activation of GC signaling", "setting": "GC signaling [1]", "value": "unable to do so at all concentrations tested"}, {"measurement": "primary screen hit (activation of GC signaling)", "setting": "GC signaling [1]", "value": "not retained in the primary screen"}, {"measurement": "primary screen hit (activation of GC signaling)", "setting": "GC signaling [4]", "value": "being the exception"}, {"measurement": "retest for activation of GC signaling", "setting": "GC signaling [4]", "value": "weak activation of GC signaling only at the highest concentration tested"}]}, {"smiles": "NCCC(O)(P(=O)(O)O)P(=O)(O)O", "note": "[pamidronic acid]", "values": [{"measurement": "primary screen hit (activation of GC signaling)", "setting": "GC signaling [4]", "value": "false positive hits"}, {"measurement": "retest for activation of GC signaling", "setting": "GC signaling [4]", "value": "could not be confirmed during the rescreen"}]}, {"smiles": "CC(=O)[C@H]1CC[C@H]2[C@@H]3CC=C4C[C@@H](O)CC[C@]4(C)[C@H]3CC[C@]12C", "note": "[pregnenolone]", "values": [{"measurement": "cortisol levels in the larvae after treatment", "setting": "[5]", "value": "significantly increased cortisol levels"}, {"measurement": "cortisol levels in the larvae after treatment", "setting": "[5]; listed as Pregnenolone", "value": "increase in cortisol (hydrocortisone) levels"}, {"measurement": "retest for activation of GC signaling", "setting": "GC signaling [1]", "value": "confirmed to activate the GC signaling pathway in vivo"}, {"measurement": "primary screen hit (activation of GC signaling)", "setting": "GC signaling [1]", "value": "scored as primary screen hits"}, {"measurement": "retest for activation of GC signaling", "setting": "GC signaling [4]", "value": "did not activate the GC pathway"}]}, {"smiles": "Nc1c2c(nc3ccccc13)CCCC2O", "note": "(stereo not drawn) [hydroxytacrine]", "values": [{"measurement": "primary screen hit (activation of GC signaling)", "setting": "GC signaling [4]", "value": "false positive hits"}, {"measurement": "retest for activation of GC signaling", "setting": "GC signaling [4]", "value": "could not be confirmed during the rescreen"}]}, {"smiles": "CCC[CH2][Sn]([CH2]CCC)[CH2]CCC", "note": "[TBT, tributyltin]", "values": [{"measurement": "lowest concentration inhibiting GC signaling in GRE:Luc larvae", "setting": "GC signaling [2]; GRE:Luc larvae, 5 μM dexamethasone, measured for 24 h, p ≤ 0.05", "value": 20, "unit": "nM"}, {"measurement": "inhibition of dexamethasone-induced relative reporter activity", "setting": "GC signaling [2]; GRE:Luc larvae", "value": "effective in inhibiting GC signaling"}, {"measurement": "inhibition of dexamethasone-induced relative reporter activity", "setting": "GC signaling [3]", "value": "indistinguishable from cells treated with DEX alone"}]}, {"smiles": "C[C@]12CCC(=O)C=C1CC[C@@H]1[C@@H]2[C@@H](O)C[C@@]2(C)[C@H]1CC[C@]2(O)C(=O)CO", "note": "[cortisol, hydrocortisone]", "values": [{"measurement": "relative reporter (luciferase) activity in response to treatment", "setting": "GC signaling [2]; GRE:Luc larvae", "value": "responded in a dose-dependent manner"}]}, {"smiles": "CC#C[C@]1(O)CC[C@H]2[C@@H]3CCC4=CC(=O)CCC4=C3[C@@H](c3ccc(N(C)C)cc3)C[C@@]21C", "note": "[mifepristone]", "values": [{"measurement": "inhibition of dexamethasone-induced relative reporter activity", "setting": "GC signaling [2]; GRE:Luc larvae", "value": "blocked the response of the reporter to DEX treatment"}, {"measurement": "inhibition of dexamethasone-induced relative reporter activity", "setting": "GC signaling [3]", "value": "blocked the response of the reporter to DEX treatment"}]}, {"smiles": "C[C@@H]1C[C@H]2[C@@H]3CCC4=CC(=O)C=C[C@]4(C)[C@@]3(F)[C@@H](O)C[C@]2(C)[C@@]1(O)C(=O)CO", "note": "[dexamethasone]", "values": [{"measurement": "induction of reporter activity at 1 dpf", "setting": "GC signaling [2]; 20 μM DEX, 1 dpf, 9 h after start of treatment", "value": "low-level yet non-significant induction"}, {"measurement": "relative reporter (luciferase) activity in response to treatment", "setting": "GC signaling [2]; GRE:Luc larvae", "value": "increase in relative luciferase activity"}, {"measurement": "relative reporter (luciferase) activity in response to treatment", "setting": "GC signaling [2]; GRE:Luc larvae, listed as DEX", "value": "responded in a dose-dependent manner"}]}, {"smiles": "C=C1C[C@H]2[C@@H]3C=C(C)C4=CC(=O)CC[C@]4(C)[C@H]3CC[C@]2(C)[C@@]1(OC(C)=O)C(C)=O", "note": "[melengestrol acetate]", "values": [{"measurement": "retest for activation of GC signaling", "setting": "GC signaling [1]", "value": "dose-dependently activate GC signaling"}, {"measurement": "primary screen hit (activation of GC signaling)", "setting": "GC signaling [1]", "value": "missed"}]}, {"smiles": "C[C@]12C[C@H](O)[C@H]3[C@@H](CCC4=CC(=O)CC[C@@]43C)[C@@H]1CC[C@@H]2C(=O)CO", "note": "[corticosterone]", "values": [{"measurement": "retest for activation of GC signaling", "setting": "GC signaling [1]", "value": "unable to do so at all concentrations tested"}, {"measurement": "primary screen hit (activation of GC signaling)", "setting": "GC signaling [1]", "value": "not retained in the primary screen"}, {"measurement": "retest for activation of GC signaling", "setting": "GC signaling [4]", "value": "able to activate the GC signaling pathway"}]}, {"smiles": "CCC[CH2][Sn]([Cl])([Cl])[CH2]CCC", "note": "[DBT, dibutyltin dichloride]", "values": [{"measurement": "inhibition of dexamethasone-induced relative reporter activity", "setting": "GC signaling [2]; GRE:Luc larvae", "value": "did not show statistically significant attenuation of GC signaling"}, {"measurement": "inhibition of dexamethasone-induced relative reporter activity", "setting": "GC signaling [3]", "value": "significantly reduced by treatment with 250 and 500 nM DBT; also recorded: statistically significant inhibition of bioluminescence at higher concentrations"}]}]}
